Source: ChEMBL document CHEMBL1955825, “1,3-Phenylene bis(ketoacid) derivatives as inhibitors of Escherichia coli dihydrodipicolinate synthase” (Bioorg Med Chem, 2012)

Assays:
Escherichia coli [1] = assay: Inhibition of Escherichia coli DHDPS-catalyzed condensation of pyruvate and aspartate semi-aldehyde at 5 mM measured after 1 min by UV-spectrophotometric analysis
Outline: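 E. coli DHDPS in 200 mM HEPES pH 8.0 was pre-incubated 1 min with inhibitor (from 100% DMSO; final 5 mM), with a DMSO-only control. Activity was then read by the coupled DHDPR assay, following NADPH oxidation at 340 nm at 30 °C. The result is % inhibition relative to the control.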

Escherichia coli [2] = assay: Inhibition of Escherichia coli DHDPS-catalyzed condensation of pyruvate and aspartate semi-aldehyde at 50 mM after 60 mins by UV-spectrophotometric analysis
[3] = (§1) Inhibition of Escherichia coli DHDPS-catalyzed condensation of pyruvate and aspartate semi-aldehyde by UV-spectrophotometric analysis; details: read-out: Ki(app)
Outline: (§2)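 Time-dependent assay: DHDPS in HEPES pH 8.0 (raised to 500 mM for the acidic inhibitor) was pre-incubated with inhibitor at 0.5–25 mM. Aliquots were serially diluted before adding to substrates, and residual rate was measured by DHDPR/NADPH coupling at 340 nm at 30 °C. Decay curves of v_t/v_0 were fitted per Copeland. Ki app came from a y-intercept isotherm midpoint, and Ki* app from k_obs versus [I].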

Escherichia coli [4] = assay: as §1; details: TDE = time-dependent effect; outline: as §2

Compound | inhibition (Escherichia coli [1]) | inhibition (Escherichia coli [2]) | inhibition (Escherichia coli [4]) | Ki [3]
COC(=O)C(=O)c1cccc(C(=O)C(=O)OC)c1 | 2% | – | – | –
COC(=O)C(=O)c1cccc(C(=O)C(=O)OC)c1O | 10% | – | tde | 40 µM
O=C(O)C(=O)c1cccc(C(=O)C(=O)O)c1O | 10% | – | tde | 290 µM

More lines, main results first:

inhibition (Escherichia coli [1]) | inhibition (Escherichia coli [2]) | inhibition (Escherichia coli [4]) | Compound | Ki [3]
23% | 34% | – | O=C(O)/C(=N\O)c1cccc(/C(=N/O)C(=O)O)c1 | –
49% | – | – | O=C(O)C(=O)c1cccc(C(=O)C(=O)O)c1 | 2960 µM
15% | – | – | COC(=O)/C(=N\O)c1cccc(/C(=N/O)C(=O)OC)c1 | 330 µM
